Screening results as filed in PubChem BioAssay.
OX1R antag-1: human HCRTR1 antagonism. 0.43% of 330,000 active. O43613. inhibition, % at 5 µM. CHO/OX1R cells, Fluo-8 calcium fluorescence, orexin A;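 active = inhibition above its plate's threshold, mean inhibition of all tested compounds on the plate plus 3 SD, cut at about 37% in these data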;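 note: 0% = orexin A challenge wells and 100% = SB-334867-A antagonist wells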
TAAR1 ag: human TAAR1 agonism; Q96RJ0; CHO RD-HGA16 TAAR1, Fluo-8 calcium fluorescence; vehicle wells 0%, saturating PEA agonist 100%; activation, % at 3 µM; 0.99% of 360,000 active;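 active = activation above the mean activation of all test compounds in the run plus 3 SD, cut at about 38% in these data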
Target sequence (Q96RJ0 whole entry, looked up): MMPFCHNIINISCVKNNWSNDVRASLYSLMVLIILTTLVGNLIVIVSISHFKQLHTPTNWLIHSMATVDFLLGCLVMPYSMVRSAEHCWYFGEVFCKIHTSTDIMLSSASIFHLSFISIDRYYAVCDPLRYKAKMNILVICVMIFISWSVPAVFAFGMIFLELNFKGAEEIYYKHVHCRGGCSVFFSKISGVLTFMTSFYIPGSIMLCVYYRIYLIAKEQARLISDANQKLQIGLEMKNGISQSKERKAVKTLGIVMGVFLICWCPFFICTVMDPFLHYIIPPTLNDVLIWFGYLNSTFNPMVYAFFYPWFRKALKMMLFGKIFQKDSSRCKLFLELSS
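Benchmarks: low control DMSO, high control PEA (EC100); System: CHO RD-HGA16 cells carrying human TAAR1 plus Gα16; Detection: Fluo-8 fluorescence, 5 s baseline then 140 s kinetic read; Schedule: 17-24 h plating, Fluo-8 75 min 37 °C, 30 min RT; Read-out basis: % activation from peak over basal fluorescence ratio, DMSO-to-PEA scaled.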
OX1R antag-2: blocks the human orexin 1 receptor; O43613; OX1R-expressing cells, FRET antagonist read-out; inhibition, % at 6.6 µM; 1.8% of 330,000 active; in the data active = inhibition mostly above about 38%, no sharp cut-off; inactive = mostly below about 40%;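 note: 0% = agonist challenge alone and 100% = reference antagonist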
GPR7 antagonist: antagonists of human GPR7 (neuropeptides B/W receptor 1); P48145; inhibition, % at 4.4 µM; GPR7-expressing cells, fluorescence antagonist assay; AID 1861; 1.1% of 290,000 active; in the data active = inhibition above about 16%, passing the limit was not always enough;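 note: cells stimulated with the agonist NPW; 0% = agonist with vehicle and 100% = vehicle without agonist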
Target sequence (P48145 whole entry, looked up): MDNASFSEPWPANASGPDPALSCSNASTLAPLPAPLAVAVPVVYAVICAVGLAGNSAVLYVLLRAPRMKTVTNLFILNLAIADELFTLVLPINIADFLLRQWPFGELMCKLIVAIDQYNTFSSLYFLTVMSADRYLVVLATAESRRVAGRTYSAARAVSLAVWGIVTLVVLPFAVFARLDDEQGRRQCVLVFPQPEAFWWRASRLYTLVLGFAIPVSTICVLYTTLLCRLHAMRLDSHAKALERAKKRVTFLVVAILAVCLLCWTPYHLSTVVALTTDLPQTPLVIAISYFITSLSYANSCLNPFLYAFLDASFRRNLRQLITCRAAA
TAAR1 antag: human TAAR1 antagonism. 1.5% of 360,000 active. inhibition, % at 3 µM. CHO RD-HGA16 TAAR1, Fluo-8 calcium fluorescence, antagonist;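 active = inhibition above a per-plate cutoff, the mean inhibition of test compounds on that plate plus 3 SD, cut at about 49% in these data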;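 note: 0% = DMSO plus EC80 beta-PEA response and 100% = DMSO alone without agonist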
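Test system: CHO RD-HGA16 cells bearing hTAAR1 | Reagent: β-PEA, EC80 | Compound dosing: 3 µM, single point | Schedule: Dye loading 75 min at 37 °C, then 30 min room temperature | Signal: Calcium fluorescence with Fluo-8 | Evaluation: Percent inhibition of PEA-evoked calcium signal, max/basal emission ratio | Control set: DMSO-only wells and EC80 β-PEA-stimulated wells | Repeats: Singlicate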
CHO parental Ca: counter-screen for OX1R antagonists: effect in parental CHO cells; inhibition, % at 5.6 µM; 0.63% of 330,000 active; AID 463079; parental CHO-K1, ATP-induced calcium, Fluo-8 fluorescence;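 active = inhibition above that plate's mean sample inhibition plus 3 SD, cut at about 26% in these data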;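 note: 0% = ATP-challenged DMSO wells and 100% = DMSO wells without ATP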
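Test system: parental CHO cells; detection: calcium-sensitive Fluo-8 fluorescence; evaluation: percent inhibition of calcium signal; also added: ATP as calcium-mobilizing challenge; repeats: one well per compound; control set: ATP-challenged DMSO wells low, unchallenged DMSO wells high; compound: single nominal dose of 5.6 µM per compound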
Numbers without * were called inactive; x = no result shown. Only some compounds are listed: those with a hit (about 4.6% of all), similar ones and a draw of the others.

SMILES	OX1R antag-1	TAAR1 ag	OX1R antag-2	GPR7 antagonist	TAAR1 antag	CHO parental Ca
CCOC(=O)[C@@H]1[C@H]2COc3cc(OC)ccc3[C@@H]2N2C(=O)N(c3ccc(C(F)(F)F)cc3)C(=O)[C@@]12C	-15	1	28	6	-18	-19
CC1(C(=O)NCCC#N)CCN1C(=O)CC(c1ccccc1)c1ccccc1 (centres undefined)	x	1	x	x	24	x
O=S(=O)(c1ccc(C(F)(F)F)cc1)N1CCCc2nc(-c3ccccc3)ccc21	x	3	x	x	-14	x
O=C(NC1CCCc2ccccc21)c1ccccc1 (centres undefined)	-21	-1	9	2	-14	-10
CCC(C)NC(=O)CSc1nnc(-c2cc(OC)c(OC)c(OC)c2)c(-c2cc(OC)c(OC)c(OC)c2)n1 (centres undefined)	-46	-1	10	-20	-6	-23
Cc1ccc(-c2noc(CN(C(=O)C(c3ccccc3)c3ccccc3)C(C)C)n2)cc1	14	3	24	-8	9	52*
Cc1ccc(NC(=O)c2cccc(S(=O)(=O)NCc3ccccc3)c2)nc1	1	6	59*	x	-2	12
CCn1c(SCC(=O)c2cc(C)n(CC3CCCO3)c2C)nc2ccccc21 (centres undefined)	-21	17	77*	-4	15	-8
O=C(O)C1CCCC[C@H]1C(=O)Nc1ncc([N+](=O)[O-])s1 (some centres undefined)	-9	2	66*	x	6	-7
CCOc1ncccc1C(=O)NCc1ccccc1F	-19	-2	31	-12	-28	-8
CSc1ccc(S(=O)(=O)NCC(=O)OCC(=O)NCC2CCCO2)cc1[N+](=O)[O-] (centres undefined)	3	0	56*	x	1	-13
CC1CCN(S(=O)(=O)c2cc(C(=O)N3CCN(c4ccccc4)CC3)ccc2Br)CC1	x	-1	x	x	25	x
O=C(OCc1ccccn1)c1ccc(COc2ccc3ccccc3c2)o1	40	0	5	-1	19	48*
Oc1ccc(Nc2nc(-c3ccccc3)nc3ccccc23)cc1	-11	x	-5	-6	x	6
O=C1c2cccnc2-c2ncccc21	-9	1	54*	-12	1	-2
Cc1ccc(C)c(S(=O)(=O)N2CCN(C(=O)C3CCN(c4ncnc5sc(C)c(C)c45)CC3)CC2)c1	17	5	-1	x	59*	-3
CCN1/C(=C\C(=S)Nc2ccccc2)Sc2ccccc21	-27	0	10	10	2	-9
COc1cc(/C=N/Nc2snc(SC)c2C#N)ccc1O	45	37	81*	21	24	-11
Cc1ccc(N2CC(C(=O)Nc3cccc(S(=O)(=O)N4CCOCC4)c3)CC2=O)cc1 (centres undefined)	x	1	x	x	-33	x
Cc1ccc(S(=O)(=O)N2CCOCC2)cc1NC(=O)CSc1nnc(COc2ccccc2F)n1N	x	2	x	x	-6	x
CC1CCCN(C(=O)c2ccc([N+](=O)[O-])o2)C1 (centres undefined)	-10	1	58	-5	-17	-9
CN(Cc1ccccc1)C(=O)c1ccc([N+](=O)[O-])o1	-18	0	54*	1	6	-8
CC(C)(C)OC(=O)NCCCCCNC(=O)c1nc[nH]c1C(=O)N1CCN(c2ccccc2)CC1	-6	21	8	x	50*	-12
Clc1ccc(-n2ncc3c(NCC4CCCO4)ncnc32)cc1 (centres undefined)	-12	10	12	4	53*	-6
COc1ccc(OC)c(NC(=O)COC(=O)c2c3c(nc4ccccc24)CCCC3)c1	33	13	57*	-7	44	10
SMILES	OX1R antag-1	TAAR1 ag	OX1R antag-2	GPR7 antagonist	TAAR1 antag	CHO parental Ca
Cc1ccccc1C(=O)Nc1ccc(-c2nc3ccc(C(=O)c4ccccc4)cc3[nH]2)cc1	-6	17	51	-1	103*	18
CCn1c(/C=C/c2ccccc2)nc2ccccc21	-11	12	48*	-13	11	-29
COc1ccc2c(C)cc(SCC(=O)c3ccc4c(c3)OCO4)nc2c1	-15	2	40*	-12	3	-22
O=C(NC1CCC1)C1CCC(=O)N(Cc2ccc(Cl)cc2)C1 (centres undefined)	x	1	x	x	5	x
C[C@@H](C(=O)Nc1ccc2ccccc2c1)[C@H]1C[C@]1(C)[C@H](NC(=O)c1cnccn1)c1ccccc1	27	8	69*	0	18	-28
COCCNC(=O)COC(=O)/C=C/c1cnc2ccccc2n1	-3	13	48*	-15	3	1
Cc1cc(NC(=O)c2ccc(C)c([N+](=O)[O-])c2)no1	-5	8	29	5	-8	0
c1ccc(-c2nnc(N3CCN(c4ccccn4)CC3)c3ccccc23)cc1	-30	4	14	-9	50*	-20
Cc1c(O)ccc2c(-c3ccccc3)cc(=O)oc12	-9	7	11	0	32	16
Cc1ccccc1OCCCCn1cnc2ccccc21	0	10	13	16	7	50*
CC1(C(=O)Nc2ccc3[nH]ncc3c2)CCN1C(=O)Cc1ccc(-c2ccccc2)cc1 (centres undefined)	x	18	x	x	50*	x
O=C1NC[C@H](CC2CCCCC2)N(CCC23CC4CC(CC(C4)C2)C3)C1=O	x	11	x	x	6	x
Cc1ccc2c(c1)C1CN(C)CCC1N2Sc1ccccc1[N+](=O)[O-] (centres undefined)	-21	40*	1	19	-2	-9
Cc1n[nH]c(=O)nc1NCCc1ccccc1	-2	40*	16	3	0	5
O=C(Nc1ccc([N+](=O)[O-])cc1Cl)c1cc(Cl)ccc1O	33	6	68*	x	-26	29
O=C(Nc1ccc(Cl)cc1)c1nc[nH]c1C(=O)NCCCCNC(=O)c1[nH]cnc1C(=O)Nc1ccc(Cl)cc1	-10	13	6	x	52*	13
COCCCNc1ccn2nc(-c3ccc(OCc4ccccc4)cc3)cc2n1	x	11	x	x	56*	x
COc1ccc(Cc2cc(NCc3ccccc3)c3ncn(C(C)C)c3c2)cc1	-46	38*	9	x	16	-28
Clc1cccc(CNc2ccn3nc(-c4cccc(Cl)c4)cc3n2)c1	x	6	x	x	3	x
COc1ccc2cc(C3CC=C(CO)CN3S(=O)(=O)c3ccccc3[N+](=O)[O-])n(C(=O)OC(C)(C)C)c2c1 (centres undefined)	x	3	x	x	50*	x
O=c1cnc2ccccc2n1Cc1ccccc1	x	1	x	x	-4	x
Nc1nc2cc3c(cc2cc1C(=O)NCc1cccnc1)OCO3	x	2	x	x	13	x
CC(OC(=O)c1cc(-c2cccnc2)nc2ccccc12)C(=O)Nc1ccc2ccccc2c1 (centres undefined)	-22	9	20	-3	51*	-25
